High-throughput results deposited in PubChem by The Scripps Research Institute Molecular Screening Center.
TAAR1 agonist: agonists of human TAAR1. activation, % at 3 µM. CHO RD-HGA16 TAAR1, Fluo-8 calcium fluorescence; vehicle wells 0%, saturating PEA agonist 100%. actives 0.99% (n = 360,000). AID 624467;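 active = activation above the mean activation of all test compounds in the run plus 3 SD, cut at about 38% in these data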
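Assay system – CHO-derived RD-HGA16 cells with stable Gα16 and human TAAR1 · Compound dosing – one-point dosing at 3 µM (nominal) · Incubation – 17-24 h seeding, 75 min 37 °C dye, 30 min RT · Measured by – kinetic Fluo-8 calcium fluorescence · Control set – DMSO vehicle as 0%, PEA at EC100 as 100% · Repeats – single well for each compound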
TAAR1 antagonist: human TAAR1 antagonism; Q96RJ0; CHO RD-HGA16 TAAR1, Fluo-8 calcium fluorescence, antagonist; inhibition, % at 3 µM; actives 1.5% (n = 360,000); AID 624466;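 active = inhibition above a per-plate cutoff, the mean inhibition of test compounds on that plate plus 3 SD, cut at about 49% in these data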
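Test system: RD-HGA16 CHO cells with stable hTAAR1 and Gα16 / Probe or stimulus: EC80 β-phenethylamine stimulus / Times: seeding 17-24 h prior, 75-min 37 °C, 30-min RT dye loading / Detection: Fluo-8 calcium-sensitive fluorescence / Read-out basis: % inhibition scaled between DMSO and EC80 PEA controls / Repeats: singlicate, one well per test compound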
GPR7 antag: antagonists of human GPR7 (neuropeptides B/W receptor 1); P48145; GPR7-expressing cells, fluorescence antagonist assay; inhibition, % at 4.4 µM; actives 1.1% (n = 290,000); AID 1861; in the data active = inhibition above about 16%, passing the limit was not always enough;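 also: cells stimulated with the agonist NPW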
CHO parental Ca: counter-screen for OX1R antagonists: effect in parental CHO cells; parental CHO-K1, ATP-induced calcium, Fluo-8 fluorescence; inhibition, % at 5.6 µM; actives 0.63% (n = 330,000); AID 463079;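 active = inhibition above that plate's mean sample inhibition plus 3 SD, cut at about 26% in these data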
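test system = CHO parental line | reagent = ATP stimulus | measured by = intracellular calcium via Fluo-8 no-wash fluorescent dye | control set = ATP and no-ATP DMSO wells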
OX1R antag-1: blocks the human orexin 1 receptor; CHO/OX1R cells, Fluo-8 calcium fluorescence, orexin A; inhibition, % at 5 µM; actives 0.43% (n = 330,000); AID 434989; O43613;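 active = inhibition above its plate's threshold, mean inhibition of all tested compounds on the plate plus 3 SD, cut at about 37% in these data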
Target sequence (O43613 whole entry, looked up): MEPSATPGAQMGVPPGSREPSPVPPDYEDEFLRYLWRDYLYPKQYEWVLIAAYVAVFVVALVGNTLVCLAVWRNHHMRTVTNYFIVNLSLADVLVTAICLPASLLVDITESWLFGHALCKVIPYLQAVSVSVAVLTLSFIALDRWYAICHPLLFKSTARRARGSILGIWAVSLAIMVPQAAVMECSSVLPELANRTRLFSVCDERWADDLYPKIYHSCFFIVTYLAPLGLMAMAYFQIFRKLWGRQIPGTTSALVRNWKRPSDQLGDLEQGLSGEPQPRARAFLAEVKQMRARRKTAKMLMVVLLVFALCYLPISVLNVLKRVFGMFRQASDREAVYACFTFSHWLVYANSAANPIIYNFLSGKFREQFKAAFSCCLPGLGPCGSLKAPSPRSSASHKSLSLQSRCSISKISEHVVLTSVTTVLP
OX1R antag-2: blocks the human orexin 1 receptor. inhibition, % at 6.6 µM. AID 485270. O43613. OX1R-expressing cells, FRET antagonist read-out. actives 1.8% (n = 330,000); in the data active = inhibition mostly above about 38%, no sharp cut-off; inactive = mostly below about 40%
Each line names hits and unclear results; the compound was inactive in the other large screens. Only some compounds are listed: those with a hit (about 4.6% of all), similar ones and a draw of the others.

OCCSc1nc(-c2ccccc2)nc2ccc(F)cc12	OX1R antag-2 47.2
CCN(C(=O)COC(=O)c1ccccc1OCc1ccc(Cl)cc1)C1CCS(=O)(=O)C1 (stereo unspecified)	none (no result: GPR7 antag)
O=c1[nH]c2ccc(Cl)cc2c(-c2ccccc2)c1SC(=S)N1CCOCC1	TAAR1 antagonist 55.8
O=S(=O)(c1ccccc1)N1CCN(c2ncnc3sc(-c4ccccc4)cc23)CC1	none (no result: CHO parental Ca, OX1R antag-1, OX1R antag-2)
O=C(/C=C/c1ccccc1)NC(NC(=S)Nc1ccc(Cl)cc1)C(Cl)(Cl)Cl (stereo unspecified)	none
Cc1nn(S(=O)(=O)c2cccs2)c(C)c1Sc1ccccc1	none (no result: TAAR1 agonist, TAAR1 antagonist, CHO parental Ca, OX1R antag-1, OX1R antag-2)
CCOC(=O)c1cc2c(ccn2C)n1CC(=O)N(CC)CC	none
CCC1CCCCN1S(=O)(=O)c1ccc(S(=O)(=O)N(Cc2cccs2)C2CC2)cc1 (stereo unspecified)	OX1R antag-1 54
O=C(N/C(=C/C=C/c1ccccc1)C(=O)N1CCOCC1)c1ccccc1Cl	none
O=C1/C(=C/c2ccc(O)c(O)c2)SC(=S)N1Nc1ccccc1	none (no result: TAAR1 agonist, TAAR1 antagonist, CHO parental Ca, OX1R antag-1, OX1R antag-2)
N#C/C(=C(/O)CCl)c1nc(-c2ccccc2)cs1	GPR7 antag 19
CCCCc1c(-c2cccc(Br)c2)ncn1CCc1ccccc1OC	TAAR1 agonist 43 (no result: GPR7 antag, CHO parental Ca, OX1R antag-1, OX1R antag-2)
CCC(C)NC(=O)C1CCC(CNS(=O)(=O)c2cccc3nsnc23)CC1 (stereo unspecified)	OX1R antag-2 50 (no result: TAAR1 agonist, TAAR1 antagonist)
O=c1c2cc(Br)ccc2nc(-c2cccc(C(F)(F)F)c2)n1O	TAAR1 agonist 46.2
O=C(CN1C(=O)c2ccccc2C1=O)N1CCN(S(=O)(=O)c2ccccc2)CC1	none
O=C(O)/C=C\C(=O)Nc1ccccc1N1CCN(c2ccccc2)CC1	none
O=C(O)C(Cc1ccccc1)N1C(=O)/C(=C/c2ccccc2)SC1=S (stereo unspecified)	none
O=C(N/N=C/c1c(O)ccc2ccccc12)c1cccc(C(F)(F)F)c1	TAAR1 agonist 58.0, TAAR1 antagonist 61.9, OX1R antag-1 56.3
Cc1ccc(CNC(=O)c2oc3ccc(S(=O)(=O)N4CCC5(CC4)OCCO5)cc3c2C)cc1	TAAR1 antagonist 57.4
CCn1c2ccccc2c2nc3cc(OC)c(OC)cc3nc21	none
COc1cc(C(=O)Nc2cccc(NC(=O)c3ccccc3)c2)cc(OC)c1OC	none
O=C(CCc1nc2ccccc2c(=O)[nH]1)N1CCN(S(=O)(=O)c2cc(Cl)ccc2Cl)CC1	none (no result: GPR7 antag, CHO parental Ca, OX1R antag-1, OX1R antag-2)
COC(=O)c1cc2c(ccn2-c2ccc(F)cc2)n1C(C)C	TAAR1 agonist 39.2
CC(C)c1ccc(CC(=O)N2CCC2(C)C(=O)Nc2cnc3ccccc3c2)cc1 (stereo unspecified)	none (no result: GPR7 antag, CHO parental Ca, OX1R antag-1, OX1R antag-2)
O=C(Nc1ccc(Oc2ccccc2)cc1)C1CCN(c2c3c(nc4ncnn24)CCC3)CC1	TAAR1 antagonist 57, CHO parental Ca 49, OX1R antag-1 36
NCCc1cnc[nH]1	none
CCC(c1nnnn1Cc1cccs1)N1CCN(C2CCCC2)CC1 (stereo unspecified)	GPR7 antag 20.1
COc1cccc(C(C)(O)c2nc(-c3ccccc3OC)cs2)c1 (stereo unspecified)	none (no result: GPR7 antag, CHO parental Ca, OX1R antag-1, OX1R antag-2)
O=c1c2ccccc2nc(/C=C/c2cccc([N+](=O)[O-])c2)n1CCO	none
O=C(COC(=O)c1ccc2c(c1)S(=O)(=O)c1ccccc1C2=O)NC1CC1	OX1R antag-2 51
O=C(NCCc1c[nH]c2ccccc12)OCCCCOC(=O)NCCc1c[nH]c2ccccc12	TAAR1 antagonist 79.8, OX1R antag-1 60.8, OX1R antag-2 60.7 (no result: GPR7 antag)
COc1ccc2oc(C(=O)c3ccccc3)c(N)c2c1	OX1R antag-2 64.2
Cc1cc(C)c(S(=O)(=O)N(CC(=O)N2CCCC2)C2CCCCC2)c(C)c1	GPR7 antag 15.6
COc1ccc(NC(=O)COC(=O)c2cc(OC)c(OC)c(OC)c2)c([N+](=O)[O-])c1	none
COc1ccc(Br)cc1CN1CCSCC1	none
O=C(Nc1ccc(Oc2ccc(Cl)cc2)c(Cl)c1)c1cc(I)cc(I)c1O	OX1R antag-2 49
CCNC(=O)c1ccccc1SCc1ccccc1	none
CN(CC(=O)Nc1ccc(Cl)c(C(F)(F)F)c1)C(=O)c1cc(=O)c2ccccc2o1	TAAR1 agonist 45.3 (no result: GPR7 antag)
Cc1noc(C)c1C(=O)N1CCC(C(=O)c2ccccc2)CC1	none
